Assay results: ChEMBL document CHEMBL5230171, “Expanding the structure-activity relationships of alkynyl diphenylurea scaffold as promising antibacterial agents” (RSC Med Chem, 2023)
Converted amounts (≈) assume the structure as drawn. The source made the active and inactive calls. No cut-off for these calls is given here.

Experiments:
Staphylococcus aureus [1] = test: Antibacterial activity against methicillin resistant Staphylococcus aureus 386 assessed as inhibition of bacterial growth at 0.5 ug/ml incubated for 18 to 20 hrs by CLSI protocol based broth microdilution method; assay type: functional, organism-based; settings: dose 0.5 µg/ml, time 18-20 hrs
Staphylococcus aureus [2] = test: Antibacterial activity against methicillin resistant Staphylococcus aureus 385 assessed as inhibition of bacterial growth at 0.5 ug/ml incubated for 18 to 20 hrs by CLSI protocol based broth microdilution method; assay type: functional, organism-based; settings: dose 0.5 µg/ml, time 18-20 hrs
Staphylococcus aureus [3] = test: Antibacterial activity against vancomycin resistant Staphylococcus aureus 9 assessed as inhibition of bacterial growth at 0.5 ug/ml incubated for 18 to 20 hrs by CLSI protocol based broth microdilution method; assay type: functional, organism-based; settings: dose 0.5 µg/ml, time 18-20 hrs
Staphylococcus aureus [4] = test: Antibacterial activity against methicillin resistant Staphylococcus aureus 123 assessed as inhibition of bacterial growth at 0.5 ug/ml incubated for 18 to 20 hrs by CLSI protocol based broth microdilution method; assay type: functional, organism-based; settings: dose 0.5 µg/ml, time 18-20 hrs
Staphylococcus aureus [5] = test: Antibacterial activity against methicillin sensitive Staphylococcus aureus 6538 assessed as inhibition of bacterial growth at 0.5 ug/ml incubated for 18 to 20 hrs by CLSI protocol based broth microdilution method; assay type: functional, organism-based; settings: dose 0.5 µg/ml, time 18-20 hrs
In short: (§1)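 Staphylococcal and E. coli strains were diluted from a 0.5 McFarland suspension in cation-adjusted Mueller Hinton broth to ~5 × 10^5 CFU mL−1. They were incubated with serial dilutions of test agent in broth microdilution, and the MIC was recorded.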

Staphylococcus aureus [6] = test: Antibacterial activity against methicillin resistant Staphylococcus aureus 119 assessed as inhibition of bacterial growth at 0.5 ug/ml incubated for 18 to 20 hrs by CLSI protocol based broth microdilution method; assay type: functional, organism-based; settings: dose 0.5 µg/ml, time 18-20 hrs
Staphylococcus aureus [7] = test: Antibacterial activity against vancomycin resistant Staphylococcus aureus 10 assessed as inhibition of bacterial growth at 0.5 ug/ml incubated for 18 to 20 hrs by CLSI protocol based broth microdilution method; assay type: functional, organism-based; settings: dose 0.5 µg/ml, time 18-20 hrs
Staphylococcus aureus [8] = test: Post antibiotic effect against methicillin resistant Staphylococcus aureus NRS384 USA300 assessed as time required for 1 log10 increase in CFU at 5 times of MIC incubated for 2 hrs followed by replacement with drug free medium and measured after 18-24 hrs; assay type: functional
In short: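 MRSA USA300 at ~10^6 CFU mL−1 was exposed for 2 h to 5× MIC of test agent, with vancomycin or DMSO as controls. Drug was removed by 1:1000 dilution in fresh TSB. Cultures were incubated at 37 °C with 180 rpm shaking and sampled hourly for 8 h, with viable counts on MSA read after 18–24 h. PAE = T − C, where T and C are the times for a 1 log10 rise in the test and control cultures.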

Staphylococcus aureus [9] = test: Antibacterial activity against vancomycin resistant Staphylococcus aureus 12 assessed as inhibition of bacterial growth at 0.5 ug/ml incubated for 18 to 20 hrs by CLSI protocol based broth microdilution method; assay type: functional, organism-based; settings: dose 0.5 µg/ml, time 18-20 hrs
Staphylococcus aureus [10] = test: Antibacterial activity against methicillin resistant Staphylococcus aureus 384 assessed as inhibition of bacterial growth at 0.5 ug/ml incubated for 18 to 20 hrs by CLSI protocol based broth microdilution method; assay type: functional, organism-based; settings: dose 0.5 µg/ml, time 18-20 hrs
Staphylococcus aureus [11] = test: Antibacterial activity against methicillin sensitive Staphylococcus aureus 107 assessed as inhibition of bacterial growth at 0.5 ug/ml incubated for 18 to 20 hrs by CLSI protocol based broth microdilution method; assay type: functional, organism-based; settings: dose 0.5 µg/ml, time 18-20 hrs; in short: as §1
Staphylococcus aureus [12] = test: Antibacterial activity against methicillin resistant Staphylococcus aureus NRS384 USA300 assessed as inhibition of bacterial growth incubated for 18 to 20 hrs by CLSI protocol based broth microdilution method; assay type: functional; settings: time 18-20 hrs, read-out: MIC
In short: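 Broth microdilution against staphylococcal clinical isolates. Each strain was prepared as a 0.5 McFarland suspension and diluted in cation-adjusted Mueller Hinton broth to ~5 × 10^5 CFU mL−1. Serial dilutions of test agents in DMSO stock were incubated with the bacteria, and the MIC was recorded.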

Vero = test: Cytotoxicity against African green monkey Vero cells assessed as reduction in cell viability at 64 ug/ml incubated for 24 hrs by MTS assay; assay type: toxicity, cell-based; settings: chlorocebus sabaeus, dose 64 µg/ml
In short: (§2)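 Vero or HaCaT cells were exposed to 32, 64 and 128 μg mL−1 compound in triplicate for 24 h at 37 °C, 5% CO2, with a DMSO control. MTS was then added for 4 h and OD490 read. Analysis used two-way ANOVA with Dunnett's post hoc test (p < 0.05).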

[13] = Cytotoxicity against human HaCaT cells assessed as tolerance by measuring cell viability at 64 ug/ml incubated for 24 hrs by MTS assay relative to control; assay type: toxicity, cell-based; settings: at 64 µg/mL, read-out: Activity; in short: as §2

Row | SMILES | Activity (Staphylococcus aureus [1]) | Activity (Staphylococcus aureus [2]) | Activity (Staphylococcus aureus [3]) | Activity (Staphylococcus aureus [4]) | Activity (Staphylococcus aureus [5]) | Activity (Staphylococcus aureus [6]) | Activity (Staphylococcus aureus [7]) | Time (Staphylococcus aureus [8]) | Activity (Staphylococcus aureus [9]) | Activity (Staphylococcus aureus [10]) | Activity (Staphylococcus aureus [11]) | MIC (Staphylococcus aureus [12]) | Activity (Vero) | viability at 24 h, 64 ug/ml [13]
1 | CN[C@H](CC(C)C)C(=O)N[C@H]1C(=O)N[C@@H](CC(N)=O)C(=O)N[C@H]2C(=O)N[C@H]3C(=O)N[C@H](C(=O)N[C@H](C(=O)O)c4cc(O)cc(O)c4-c4cc3ccc4O)[C@H](O)c3ccc(c(Cl)c3)Oc3cc2cc(c3O[C@@H]2O[C@H](CO)[C@@H](O)[C@H](O)[C@H]2O[C@H]2C[C@](C)(N)[C@H](O)[C@H](C)O2)Oc2ccc(cc2Cl)[C@H]1O [VANCOMYCIN] | Active | Active | Active | Active | Active | Active | Active | 4 h | Active | Active | Active |  |  | 
2 | CCCC#Cc1ccc(NC(=O)Nc2ccc(/C(C)=N/NC(=N)N)cc2)cc1 |  |  |  |  |  |  |  |  |  |  |  | 0.5 mg/L (≈ 1.33 µM) |  | 
3 | CCCCCCC#Cc1ccc(NC(=O)Nc2ccc(/C(C)=N/NC(=N)N)cc2)cc1 | Active | Active | Active | Active | Active | Active | Active |  | Active | Active | Active | 0.5 mg/L (≈ 1.19 µM) | Non-Toxic | 100%
4 | CC(=O)NC[C@H]1CN(c2ccc(N3CCOCC3)c(F)c2)C(=O)O1 | Active | Active | Active | Active | Active | Active | Active |  | Active | Active | Active |  |  | 
5 | C/C(=N\NC(=N)N)c1ccc(NC(=O)Nc2ccc(C#CC(O)CC(C)C)cc2)cc1 (stereo not given) | Active | Active | Active | Active | Active | Active | Active |  | Active | Active | Active |  |  | 
